We go through one molecule from ChEMBL document CHEMBL4321819, “Simple Structural Modifications Converting a Bona fide MDM2 PROTAC Degrader into a Molecular Glue Molecule: A Cautionary Tale in the Design of PROTAC Degraders” (J Med Chem, 2019).

Activity calls are given as the source filed them. The rule behind the calls is not given here.

Assay [1] has as its target T1, Protein cereblon/Eukaryotic peptide chain release factor GTP-binding subunit ERF3A/DNA damage-binding protein 1/Cullin-4A (Homo sapiens) (UniProt Q96SW2+Q16531+Q13619+P15170). As to the kind of experiment: Protac activity at GSPT1/CUL4/DDB1/CRBN in human RS4:11/IRMI-2 cells harboring p53 hotspot mutation Y236H/R249G assessed as decrease in GSPT1 protein level after 2 hrs by Western blot analysis. In kind it is cell-based. Summed up:
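RS4;11 (wild-type p53) or RS4;11/IRMI-2 (MDM2 inhibitor-resistant derivative, mutant p53) cells kept in RPMI 1640 with 10% FBS at 37 °C, 5% CO₂. 2×10^6 cells/well treated at the indicated concentrations and times, then lysed in ice-cold lysis buffer with protease inhibitor. GSPT1 detected by Western blot with a specific antibody.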

Assay [2] has as its target T2, Eukaryotic peptide chain release factor GTP-binding subunit ERF3A (Homo sapiens, UniProt P15170). As to the kind of experiment: Induction of GSPT1 degradation in human MDA-MB-231 cells transfected with CRBN siRNA LQ-021086-10-0002 assessed as decrease in GSPT1 protein level at 0.1 uM after 2 to 24 hrs by Western blot analysis. It is filed as cell-based. A digest of the protocol: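 MDA-MB-231 cells transfected with CRBN or non-targeting siRNA, then exposed to 0.1 μM compound for 2 h or 24 h. Lysed in ice-cold lysis buffer with protease inhibitor; GSPT1 and cereblon probed by Western blot.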

The subject of assay [3] is MDA-MB-468. In words: Antiproliferative activity against human MDA-MB-468 cells harboring mutant p53 assessed as cell growth inhibition without interaction with cereblon after 4 days by WST-8 assay. It is filed as functional, cell-based. The following applies: MDA-MB-468, 96 h.
Assay [4] addresses T2, Eukaryotic peptide chain release factor GTP-binding subunit ERF3A. As to the kind of experiment: Induction of GSPT1 degradation in human RS4:11 cells at 0.1 uM pretreated with Nedd8 inhibitor MLN4924 followed by compound treatment after 2 hrs by Western blot analysis.
The next assay has as its system RS4-11. In words: Antiproliferative activity against human RS4:11 cells expressing wild type p53 assessed as MDM2-independent cell growth inhibition after 4 days by WST-8 assay. As to conditions: RS4-11, 96 h. It is filed as functional, cell-based. A digest of the protocol:
(§1)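 Leukemia cells seeded at 10000–20000 cells/well, breast cancer lines at 5000–10000 cells/well. Serially diluted compound added, then 4 days at 37 °C, 5% CO2. Growth read with WST-8 reagent after at least 1 h, absorbance at 450 nm. RS4;11, MOLM-13 and breast lines were grown in RPMI 1640; MV-4-11 and HL-60 in IMDM; all with 10% FBS. Mean ± SE, at least three independent experiments.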

Assay [5] deals with MDA-MB-231. As to the kind of experiment: Antiproliferative activity against human MDA-MB-231 cells transfected with MDM2 siRNA assessed as cell growth inhibition after 4 days by WST-8 assay. The following applies: MDA-MB-231, 96 h. In kind it is functional, cell-based. A digest of the protocol: (§2)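 MDA-MB-231 or MDA-MB-468 cells transfected for 2 days using Lipofectamine RNAiMAX with MDM2 siRNA, one of two CRBN siRNAs, or non-targeting control siRNA. Compound then added and growth read by WST-8 at 450 nm.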

Assay [6] concerns the target T2, Eukaryotic peptide chain release factor GTP-binding subunit ERF3A. In words: Induction of GSPT1 degradation in human RS4:11 cells measured after 24 hrs by Western blot analysis. In kind it is cell-based.
The target of assay [7] is Protein cereblon/Eukaryotic peptide chain release factor GTP-binding subunit ERF3A (Homo sapiens) (UniProt Q96SW2+P15170). As to the kind of experiment: Inhibition of cereblon binding with GSPT1 human MDA-MB-468 cells assessed as decrease in GSPT1 degradation at 0.1 uM after 2 hrs in presence of 30 uM lenalidomide by Western blot analysis. It is filed as cell-based. Summed up: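 MDA-MB-231 or MDA-MB-468 cells were treated 2 h with or without 30 μM lenalidomide to block cereblon binding. GSPT1 protein level was then assessed by Western blotting.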

The target in assay [8] is T1, Protein cereblon/Eukaryotic peptide chain release factor GTP-binding subunit ERF3A/DNA damage-binding protein 1/Cullin-4A (Homo sapiens). As to the kind of experiment: Protac activity at GSPT1/CUL4/DDB1/CRBN in human RS4:11/IRMI-2 cells harboring p53 hotspot mutation Y236H/R249G assessed as effect on GSPT1 mRNA level after 3 hrs by qRT-PCR analysis. In kind it is cell-based.

Assay [9] addresses Cellular tumor antigen p53 (Homo sapiens) (UniProt P04637). In words: Activation of p53 in human RS4:11 cells assessed as increase in CDKN1A mRNA expression at 3 nM after 1 to 2 hrs by qRT-PCR analysis. It is filed as cell-based. Summed up:
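RS4;11 cells (RPMI 1640, 10% FBS, 37 °C, 5% CO2) treated with 3 nM or 10 nM compound; total RNA extracted and mRNA of p53 targets MDM2, CDKN1A, PUMA and BAX quantified by qRT-PCR. Mean ± standard error from at least three independent experiments.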

Assay [10] has as its target T1, Protein cereblon/Eukaryotic peptide chain release factor GTP-binding subunit ERF3A/DNA damage-binding protein 1/Cullin-4A (Homo sapiens). In words: Protac activity at GSPT1/CUL4/DDB1/CRBN in human RS4:11 cells expressing wild type p53 assessed as decrease in GSPT1 protein level by measuring fold change of protein level before and after treatment at 0.1 uM measured after 3 hrs relative to control.

Assay [11] concerns MDA-MB-231. As to the kind of experiment: Antiproliferative activity against human MDA-MB-231 cells harboring mutant p53 assessed as cell growth inhibition after 4 days by WST-8 assay. In kind it is functional, cell-based. The following applies: MDA-MB-231, 96 h. A digest of the protocol:
as §1

Assay [12] can be described thus: Antiproliferative activity against human RS4:11/IRMI-2 cells harboring p53 hotspot mutation Y236H/R249G assessed as cell growth inhibition after 4 days by WST-8 assay. In kind it is functional, cell-based. The following applies: RS4-11, 96 h. Summed up: as §1
Assay [13] concerns MDA-MB-231. In words: Antiproliferative activity against human MDA-MB-231 cells assessed as cell growth inhibition after 4 days in presence of control siRNA for 2 days followed by compound treatment by WST-8 assay. In kind it is functional, cell-based. Summed up:
as §2

Assay [14] has as its system MDA-MB-468. As to the kind of experiment: Antiproliferative activity against human MDA-MB-468 cells assessed as cell growth inhibition after 4 days in presence of control siRNA for 3 days followed by compound treatment by WST-8 assay. It is filed as functional, cell-based.

T1 sequence (P15170 whole entry, looked up): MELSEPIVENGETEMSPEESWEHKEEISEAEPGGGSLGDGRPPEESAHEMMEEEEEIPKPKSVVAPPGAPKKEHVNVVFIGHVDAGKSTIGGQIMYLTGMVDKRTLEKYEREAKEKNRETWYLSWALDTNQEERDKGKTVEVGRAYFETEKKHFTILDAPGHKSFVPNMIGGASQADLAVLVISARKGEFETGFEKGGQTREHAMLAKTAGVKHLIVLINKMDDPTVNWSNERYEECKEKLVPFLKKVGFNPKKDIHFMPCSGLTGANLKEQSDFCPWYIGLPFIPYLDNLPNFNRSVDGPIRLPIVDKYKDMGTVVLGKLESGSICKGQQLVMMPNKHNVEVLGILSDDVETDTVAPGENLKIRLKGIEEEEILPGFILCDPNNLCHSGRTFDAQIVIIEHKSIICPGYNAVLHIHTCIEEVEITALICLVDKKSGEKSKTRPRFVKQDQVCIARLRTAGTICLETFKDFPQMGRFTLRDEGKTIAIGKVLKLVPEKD
T1 sequence (Q13619 whole entry, looked up): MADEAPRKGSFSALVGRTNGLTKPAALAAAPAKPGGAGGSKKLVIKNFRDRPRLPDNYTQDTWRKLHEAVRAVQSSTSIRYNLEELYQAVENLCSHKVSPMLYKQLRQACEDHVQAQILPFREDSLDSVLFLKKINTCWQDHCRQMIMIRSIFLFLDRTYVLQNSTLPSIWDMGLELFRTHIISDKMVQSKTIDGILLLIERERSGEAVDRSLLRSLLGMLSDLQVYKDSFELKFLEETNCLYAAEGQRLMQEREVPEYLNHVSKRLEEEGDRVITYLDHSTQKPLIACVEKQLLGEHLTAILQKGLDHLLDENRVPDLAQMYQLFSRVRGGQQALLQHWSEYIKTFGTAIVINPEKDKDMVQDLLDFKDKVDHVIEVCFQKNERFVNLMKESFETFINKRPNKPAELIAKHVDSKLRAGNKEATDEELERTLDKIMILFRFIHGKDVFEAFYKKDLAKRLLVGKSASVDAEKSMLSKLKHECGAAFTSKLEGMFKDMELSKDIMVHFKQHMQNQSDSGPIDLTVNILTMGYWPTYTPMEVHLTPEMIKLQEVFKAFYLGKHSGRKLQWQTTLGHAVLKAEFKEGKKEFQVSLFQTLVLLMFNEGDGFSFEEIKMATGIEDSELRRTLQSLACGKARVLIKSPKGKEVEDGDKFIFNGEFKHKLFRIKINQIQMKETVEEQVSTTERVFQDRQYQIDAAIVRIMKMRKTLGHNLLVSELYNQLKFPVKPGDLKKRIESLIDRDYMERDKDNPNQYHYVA
T1 sequence (Q16531 whole entry, looked up): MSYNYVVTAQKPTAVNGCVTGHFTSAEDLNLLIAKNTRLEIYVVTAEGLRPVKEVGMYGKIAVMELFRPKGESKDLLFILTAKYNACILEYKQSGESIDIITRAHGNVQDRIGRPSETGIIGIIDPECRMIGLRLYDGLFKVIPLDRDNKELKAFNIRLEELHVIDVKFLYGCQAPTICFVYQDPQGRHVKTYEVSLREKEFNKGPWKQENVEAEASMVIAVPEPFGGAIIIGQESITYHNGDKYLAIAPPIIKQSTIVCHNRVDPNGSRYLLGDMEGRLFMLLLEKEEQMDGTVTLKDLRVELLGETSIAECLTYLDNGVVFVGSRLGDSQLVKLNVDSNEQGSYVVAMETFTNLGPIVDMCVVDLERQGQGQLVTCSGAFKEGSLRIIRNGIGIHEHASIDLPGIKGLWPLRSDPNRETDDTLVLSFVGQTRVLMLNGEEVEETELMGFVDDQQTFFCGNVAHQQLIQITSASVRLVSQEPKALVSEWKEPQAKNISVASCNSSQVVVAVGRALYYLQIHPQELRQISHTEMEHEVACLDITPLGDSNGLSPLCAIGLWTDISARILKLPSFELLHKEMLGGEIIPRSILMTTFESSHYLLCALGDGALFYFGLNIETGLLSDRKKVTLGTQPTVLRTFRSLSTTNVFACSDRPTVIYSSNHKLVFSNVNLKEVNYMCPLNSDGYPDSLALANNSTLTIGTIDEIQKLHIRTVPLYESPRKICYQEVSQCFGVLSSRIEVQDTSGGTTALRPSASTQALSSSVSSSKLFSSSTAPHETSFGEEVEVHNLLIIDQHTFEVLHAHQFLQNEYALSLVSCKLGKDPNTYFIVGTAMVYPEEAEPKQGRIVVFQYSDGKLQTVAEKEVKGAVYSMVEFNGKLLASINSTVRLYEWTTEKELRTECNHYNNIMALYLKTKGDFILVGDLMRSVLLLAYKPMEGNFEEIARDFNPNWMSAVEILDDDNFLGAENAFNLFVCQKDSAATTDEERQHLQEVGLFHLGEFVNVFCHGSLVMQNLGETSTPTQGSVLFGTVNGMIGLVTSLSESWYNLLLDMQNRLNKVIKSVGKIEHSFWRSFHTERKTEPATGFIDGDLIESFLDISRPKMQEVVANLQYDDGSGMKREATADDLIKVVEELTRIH
T1 sequence (Q96SW2 whole entry, looked up): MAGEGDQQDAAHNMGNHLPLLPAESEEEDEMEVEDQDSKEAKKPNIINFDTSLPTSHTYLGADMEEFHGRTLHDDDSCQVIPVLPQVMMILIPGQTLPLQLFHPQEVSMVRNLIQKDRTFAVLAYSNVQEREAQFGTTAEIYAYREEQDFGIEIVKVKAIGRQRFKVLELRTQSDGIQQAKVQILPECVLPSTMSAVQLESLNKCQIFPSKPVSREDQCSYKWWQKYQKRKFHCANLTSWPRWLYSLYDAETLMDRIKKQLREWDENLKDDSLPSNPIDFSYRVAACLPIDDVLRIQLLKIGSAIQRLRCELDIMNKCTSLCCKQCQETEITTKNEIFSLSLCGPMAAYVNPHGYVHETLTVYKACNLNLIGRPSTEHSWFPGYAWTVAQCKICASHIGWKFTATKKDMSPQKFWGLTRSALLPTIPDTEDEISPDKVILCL
T2 sequence (P15170 whole entry): as the sequence (P15170 whole entry, looked up) above
Protein cereblon/Eukaryotic peptide chain release factor GTP-binding subunit ERF3A (Homo sapiens), sequence (P15170 whole entry, looked up): as above
Protein cereblon/Eukaryotic peptide chain release factor GTP-binding subunit ERF3A (Homo sapiens), sequence (Q96SW2 whole entry, looked up): as the sequence (Q96SW2 whole entry, looked up) above
Cellular tumor antigen p53 (Homo sapiens), sequence (P04637 whole entry, looked up): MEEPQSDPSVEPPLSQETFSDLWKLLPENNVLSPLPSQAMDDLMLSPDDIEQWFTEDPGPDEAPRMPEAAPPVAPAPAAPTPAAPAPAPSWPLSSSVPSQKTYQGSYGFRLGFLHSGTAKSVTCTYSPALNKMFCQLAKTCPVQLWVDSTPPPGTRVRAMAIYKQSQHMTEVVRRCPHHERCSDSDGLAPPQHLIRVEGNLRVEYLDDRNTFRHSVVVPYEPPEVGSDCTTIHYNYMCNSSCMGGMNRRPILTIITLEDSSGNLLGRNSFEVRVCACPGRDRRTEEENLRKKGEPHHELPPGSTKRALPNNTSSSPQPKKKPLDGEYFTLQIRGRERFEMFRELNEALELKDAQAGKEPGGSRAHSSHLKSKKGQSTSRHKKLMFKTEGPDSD

As to `O=C1CCC(N2Cc3c(CCCCCNC(=O)[C@@H]4NC5(CCCCC5)[C@@]5(C(=O)Nc6cc(Cl)ccc65)[C@H]4c4cccc(Cl)c4F)cccc3C2=O)C(=O)N1` (stereo not given in full), in assay [1], the result was Active. The result in [2], in assay [4], in assay [8] and in assay [9] was inactive. In addition, the IC50 in the assay with MDA-MB-468 [3] is 26.4 nM; in the assay with RS4-11 it was 2.3 nM; with MDA-MB-231 [5] it was 19.3 nM; in the assay on MDA-MB-231 [11], 39.4 nM; in assay [12], 3.4 nM; in the assay with MDA-MB-231 [13], 28.9 nM. Besides, in the assay with MDA-MB-468 [14], the IC50 amounted to 62 nM. Besides, the 50% degradation concentration (DC50) in assay [6] was determined as 1.3 nM. In assay [7], the inhibition entry is “Active”. For the same molecule, the fold change in assay [10] worked out at 5.3.
